Measured values reported in publication PMC3891043 (Canadian journal of chemistry, 2011).

How the values were obtained:
[1] = λ = 300 nm, reported earlier, for comparison, cited from earlier work
[2] = Photolysis quantum yields; assay type: physicochemical; conditions: for Φdis, disappearance quantum yield (pHP diethyl phosphates): λ = 300 nm, 50% aq CH3CN
Outline: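 Caged compound (1–9 mmol/L) plus internal standard (caffeine or 4-acetamidophenol) in water, buffer or solvent, in a quartz tube. Irradiated in a Rayonet carousel (two 15 W, 3000 Å Hg lamps), with ferrioxalate actinometry. Aliquots taken every 30 s up to 5 min, diluted and run on C18 LC-MS (water/methanol gradient with ammonium formate/formic acid), three injections each. Quantitation used calibration curves; Φ = concentration change / photons absorbed. 1H NMR in D2O confirmed products.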

[3] = Stern-Volmer quenching with sorbate; assay type: physicochemical; conditions: unbuffered 18 MΩ Ultrapure H2O; from KSV with kq assumed kdiff ~ 7.2 × 10^9 s^−1
Outline: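 pHP GABA (0.001–0.01 mol/L) was diluted with potassium sorbate quencher (0–0.1 mol/L) and photolysed under the quantum-yield conditions (Rayonet, 3000 Å, LC-MS quantitation of GABA release). KSV came from Φ0/Φ vs [Q]. Triplet lifetime was obtained from KSV, taking kq as the diffusion rate in water.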

[4] = Stability to aqueous hydrolysis; assay type: physicochemical; conditions: compared with other pHP phosphates
[5] = cited from earlier work
[6] = 300 nm, pH 5.0, ammonium acetate (0.01 mol/L), buffered CH3CN–H2O
[7] = unbuffered CH3CN–H2O (1:1), conversion <2%
[8] = unbuffered 18 MΩ Ultrapure H2O, conversion <2%

For CCOP(=O)(OCC)OCC(=O)c1ccc(O)cc1 [Compound 27, Diethyl (2-(4-hydroxyphenyl)-2-oxoethyl) phosphate], which “Φdis, disappearance quantum yield (parent pHP diethyl phosphate)” value ([1]; 50% aq CH3CN) is on record?
The value was 0.40.

For N#Cc1cc(C(=O)COC(=O)CCCN)ccc1O.O=C(O)C(F)(F)F [Compound 13, 4-(2-(3-Cyano-4-hydroxyphenyl)-2-oxoethoxy)-4-oxobutan-1-aminium-2,2,2-trifluoroacetate], which “Φapp, quantum yield for the appearance of GABA” value [2, 6] is on record?
The value was 0.13.

What about the “Φapp, quantum yield for the appearance of rearranged acid” value [2, 6] of the same compound?
Its value is 0.19.

And the “Φdis, quantum yield for the disappearance of pHP GABA” value [2, 6]?
The value was 0.21.

What about the “Φapp, quantum yield for the appearance of GABA” value [2, 7] of the same compound?
The value was 0.35.

And the “Φapp, quantum yield for the appearance of rearranged acid” value [2, 7]?
The value was 0.39.

And the “Φdis, quantum yield for the disappearance of pHP GABA” value [2, 7]?
Its value is 0.42.

And the “τ^3, triplet lifetime” value [3]?
Its value is 40.5 10^−9s.

What does the source list for CCOP(=O)(OCC)OCC(=O)c1c(OC)cc(O)cc1OC [Compound 31, Diethyl (2-(4-hydroxy-2,6-dimethoxyphenyl)-2-oxoethyl) phosphate]?
Φdis, disappearance quantum yield (pHP diethyl phosphates) [2]: 0.69; Stability to aqueous hydrolysis (qualitative) [4]: less stable to aqueous hydrolysis

Which “Φdis, disappearance quantum yield (pHP diethyl phosphates)” value [2] does the source give for CCOP(=O)(OCC)OCC(=O)c1ccc(O)cc1OC [Compound 30, Diethyl (2-(4-hydroxy-2-methoxyphenyl)-2-oxoethyl) phosphate] here?
The value was 0.59.

And the “Stability to aqueous hydrolysis (qualitative)” value [4]?
Its value is “less stable to aqueous hydrolysis”.

What does the source list for NCCCC(=O)OCC(=O)c1ccc(O)c(F)c1.O=C(O)C(F)(F)F [Compound 16, 4-(2-(3-Fluoro-4-hydroxyphenyl)-2-oxoethoxy)-4-oxobutan-1-aminium-2,2,2-trifluoroacetate]?
Φapp, quantum yield for the appearance of GABA [2, 6]: 0.14; Φapp, quantum yield for the appearance of rearranged acid [2, 6]: 0.14; Φdis, quantum yield for the disappearance of pHP GABA [2, 6]: 0.15; Φapp, quantum yield for the appearance of GABA [2, 8]: 0.15; Φapp, quantum yield for the appearance of rearranged acid [2, 8]: 0.15; Φdis, quantum yield for the disappearance of pHP GABA [2, 8]: 0.16; τ^3, triplet lifetime [3]: 3.23 10^−9s

Which “Triplet energy of the conjugate base” value ([5]; conjugate base of pHP) does the source give for p-hydroxyphenacyl [pHP] here?
The value was 61.2 kcal/mol.

What about the Triplet energy ([5]; un-ionized pHP) of the same compound?
The Triplet energy was 71.6 kcal/mol.

For CC(=O)OCC(=O)c1ccc(O)cc1 [Compound 24, 2-(4-Hydroxyphenyl)-2-oxoethyl acetate], which “Φdis, disappearance quantum yield (parent pHP acetate)” value ([1]; 20% aq CH3CN or DMSO) is on record?
The value was 0.30.
